According to ChEMBL document CHEMBL2424602, “Mannich bases of 7-piperazinylquinolones and kojic acid derivatives: synthesis, in vitro antibacterial activity and in silico study” (2013):
Converted amounts (≈) assume the structure as drawn.

Tests used:
Assay type in all cases: functional
Pseudomonas aeruginosa [1] = test: Antibacterial activity against Pseudomonas aeruginosa ATCC 9027 assessed as growth inhibition after 18 hrs by agar dilution method; settings: ATCC 9027, 18 h
How it was run: (§1)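 MIC read by conventional agar dilution. Compounds were dissolved at 10.0 mg in 1 mL DMSO and diluted with 9 mL distilled water to make the stock. Two-fold serial dilutions were made in molten sterile Mueller-Hinton agar, with final levels starting at 100, 50, 25, 12.5, 6.25, 3.13, 1.56 and lower.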

Staphylococcus aureus [2] = test: Antibacterial activity against Staphylococcus aureus ATCC 6538 assessed as growth inhibition after 18 hrs by agar dilution method; settings: ATCC 6538, 18 h; how it was run: as §1
Escherichia coli = test: Antibacterial activity against Escherichia coli ATCC 8739 assessed as growth inhibition after 18 hrs by agar dilution method; settings: ATCC 8739, 18 h; how it was run: as §1
Bacillus spizizenii = test: Antibacterial activity against Bacillus subtilis ATCC 6633 assessed as growth inhibition after 18 hrs by agar dilution method; settings: ATCC 6633, 18 h; how it was run: as §1
Klebsiella pneumoniae = test: Antibacterial activity against Klebsiella pneumoniae ATCC 10031 assessed as growth inhibition after 18 hrs by agar dilution method; settings: ATCC 10031, 18 h; how it was run: as §1
[3] = test system: Staphylococcus epidermidis; test: Antibacterial activity against Staphylococcus epidermidis ATCC 12228 assessed as growth inhibition after 18 hrs by agar dilution method; settings: ATCC 12228, 18 h; how it was run: as §1
Staphylococcus aureus [4] = test: Potency index, ratio of norfloxacin MIC to compound MIC for Staphylococcus aureus ATCC 6538
Pseudomonas aeruginosa [5] = test: Potency index, ratio of norfloxacin MIC to compound MIC for Pseudomonas aeruginosa ATCC 9027

Row | SMILES | MIC (Pseudomonas aeruginosa [1]) [µg/mL] | MIC (Staphylococcus aureus [2]) [µg/mL] | MIC (Escherichia coli) [µg/mL] | MIC (Bacillus spizizenii) [µg/mL] | MIC (Klebsiella pneumoniae) [µg/mL] | MIC [3] [µg/mL] | Ratio (Staphylococcus aureus [4]) | Ratio (Pseudomonas aeruginosa [5])
1 | O=C(O)c1cn(C2CC2)c2cc(N3CCN(Cc4oc(CCl)cc(=O)c4O)CC3)c(F)cc2c1=O | 0.195 (≈ 0.387 µM) | 0.097 (≈ 0.192 µM) | 0.78 (≈ 1.55 µM) | 0.39 (≈ 0.774 µM) | 0.195 (≈ 0.387 µM) | 0.39 (≈ 0.774 µM) | 4 | 8
2 | COc1c(N2CCN(Cc3oc(CO)cc(=O)c3O)C(C)C2)c(F)cc2c(=O)c(C(=O)O)cn(C3CC3)c12 (stereo unspecified) | 0.78 (≈ 1.47 µM) | 0.78 (≈ 1.47 µM) | 0.39 (≈ 0.737 µM) | 3.12 (≈ 5.9 µM) | 1.56 (≈ 2.95 µM) | 3.12 (≈ 5.9 µM) |  | 
3 | COc1c(N2CCN(Cc3oc(CCl)cc(=O)c3O)C(C)C2)c(F)cc2c(=O)c(C(=O)O)cn(C3CC3)c12 (stereo unspecified) | 0.78 (≈ 1.42 µM) | 0.39 (≈ 0.712 µM) | 1.56 (≈ 2.85 µM) | 1.56 (≈ 2.85 µM) | 1.56 (≈ 2.85 µM) | 1.56 (≈ 2.85 µM) |  | 
4 | CCn1cc(C(=O)O)c(=O)c2cc(F)c(N3CCN(Cc4oc(CCl)cc(=O)c4O)CC3)cc21 | 1.56 (≈ 3.17 µM) | 1.56 (≈ 3.17 µM) | 0.39 (≈ 0.793 µM) | 1.56 (≈ 3.17 µM) | 0.78 (≈ 1.59 µM) | 1.56 (≈ 3.17 µM) |  | 
5 | CCn1cc(C(=O)O)c(=O)c2cc(F)c(N3CCN(Cc4oc(CO)cc(=O)c4O)CC3)nc21 | 12.5 (≈ 26.3 µM) | 6.25 (≈ 13.2 µM) | 1.56 (≈ 3.29 µM) | 12.5 (≈ 26.3 µM) | 12.5 (≈ 26.3 µM) | 12.5 (≈ 26.3 µM) |  | 
6 | CCn1cc(C(=O)O)c(=O)c2cc(F)c(N3CCNCC3)cc21 [NORFLOXACIN] | 1.56 (≈ 4.89 µM) | 0.39 (≈ 1.22 µM) | 0.195 (≈ 0.611 µM) | 0.195 (≈ 0.611 µM) | 0.39 (≈ 1.22 µM) | 0.39 (≈ 1.22 µM) |  | 

Continued by falling MIC (Pseudomonas aeruginosa [1]), values first:

Row | MIC (Pseudomonas aeruginosa [1]) [µg/mL] | MIC (Staphylococcus aureus [2]) [µg/mL] | MIC (Escherichia coli) [µg/mL] | MIC (Bacillus spizizenii) [µg/mL] | MIC (Klebsiella pneumoniae) [µg/mL] | MIC [3] [µg/mL] | SMILES | Ratio (Staphylococcus aureus [4]) | Ratio (Pseudomonas aeruginosa [5])
7 | 3.12 (≈ 6.6 µM) | 3.12 (≈ 6.6 µM) | 0.78 (≈ 1.65 µM) | 0.78 (≈ 1.65 µM) | 1.56 (≈ 3.29 µM) | 6.25 (≈ 13.2 µM) | CCn1cc(C(=O)O)c(=O)c2cc(F)c(N3CCN(Cc4oc(CO)cc(=O)c4O)CC3)cc21 |  | 
8 | 3.12 (≈ 6.18 µM) | 3.12 (≈ 6.18 µM) | 0.39 (≈ 0.772 µM) | 3.12 (≈ 6.18 µM) | 1.56 (≈ 3.09 µM) | 6.25 (≈ 12.4 µM) | CCn1cc(C(=O)O)c(=O)c2cc(F)c(N3CCN(Cc4oc(CO)cc(=O)c4O)C(C)C3)c(F)c21 (racemic) |  | 
9 | 1.56 (≈ 3.21 µM) | 1.56 (≈ 3.21 µM) | 0.78 (≈ 1.61 µM) | 3.12 (≈ 6.44 µM) | 1.56 (≈ 3.21 µM) | 3.12 (≈ 6.44 µM) | O=C(O)c1cn(C2CC2)c2cc(N3CCN(Cc4oc(CO)cc(=O)c4O)CC3)c(F)cc2c1=O |  | 
